Reference: ChEMBL document CHEMBL4376878, “Potent Thiophene Antagonists of Human Complement C3a Receptor with Anti-Inflammatory Activity” (J Med Chem, 2020)
pEC50, pIC50: −log10 of the molar value. Activity calls are given as the source filed them. The calls are words filed in the database; no cut-off is given here.

Experiments:
[1] = AUC (0 to 8 hrs) in Wistar rat at 0.5 mg/kg, iv by LC-MS/MS analysis; assay type: ADME, organism-based; set-up: time < 8 hr, dose 0.5 mg/kg, route intravenous; details: in vivo
Summary of the method: (§1)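 Male Wistar rats with jugular vein catheter, fasted overnight; dosed p.o. by gavage in olive oil or i.v. via catheter in 50% DMSO. Blood drawn from conscious unrestrained rats 5 min before dosing, then 5, 15, 30 min and 1–8 h after. Volume replaced with heparinized saline. Rats fed after 4 h sample. n = 3 per route.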

[2] = Clearance in Wistar rat at 0.5 mg/kg, iv by LC-MS/MS analysis; assay type: ADME, organism-based; details: in vivo; summary of the method: as §1
[3] = Cmax in Wistar rat at 10 mg/kg, po by LC-MS/MS analysis; assay type: ADME, organism-based; set-up: dose 10 mg/kg, route oral; details: in vivo; summary of the method: as §1
Rattus norvegicus = test: Antiinflammatory activity in Wistar rat model of BR103-induced paw edema assessed as reduction in hind paw swelling at 10 mg/kg, po administered via gavage pretreated for 2 hrs followed by BR103 challenge and measured after 30 mins by digital caliper method relative to control; assay type: functional; set-up: scale not given: the % may be the effect or the level left
Summary of the method: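 Male Wistar rats were given antagonist at 10 mg/kg by oral gavage in olive oil 2 h before intraplantar BR103 (350 μg in 100 μL of 5% DMSO). Sham paws received vehicle; sham and control rats received olive oil only. Paw thickness and width were measured with digital calipers at 0, 0.5, 1 and 2 h after agonist; n = 3 per group.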

[4] = Stability of the compound in rat liver microsomes at 1 uM preincubated for 5 mins followed by NADPH addition and measured after 1 hr by LC-MS/MS analysis; assay type: ADME, Microsome
Summary of the method: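 Compound at 1 μM in 100 mM phosphate buffer, pH 7.4 (0.1% DMSO), was incubated with rat liver microsomes […] at 37 °C before further NADPH was added. Aliquots taken at 0, 5, 15, 30 and 60 min were quenched in MeCN/H₂O (9:1), centrifuged and analysed by LC-MS/MS. Microsomal activity was confirmed in parallel with SLIGRL-NH₂; n = 3.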

[5] = Tmax in Wistar rat at 10 mg/kg, po by LC-MS/MS analysis; assay type: ADME, organism-based; details: in vivo; summary of the method: as §1
[6] = target: T1, C3a anaphylatoxin chemotactic receptor (Homo sapiens, UniProt Q16581); test: Agonist activity at C3a receptor in human MDM cells assessed as induction of intracellular calcium release measured at 1 sec interval for => 200 secs by Fluo-3 AM dye-based FLIPR assay; assay type: cell-based; details: for pEC50: read-out: EC50; for EC50: read-out: pEC50 (converted)
T1 sequence (Q16581 whole entry): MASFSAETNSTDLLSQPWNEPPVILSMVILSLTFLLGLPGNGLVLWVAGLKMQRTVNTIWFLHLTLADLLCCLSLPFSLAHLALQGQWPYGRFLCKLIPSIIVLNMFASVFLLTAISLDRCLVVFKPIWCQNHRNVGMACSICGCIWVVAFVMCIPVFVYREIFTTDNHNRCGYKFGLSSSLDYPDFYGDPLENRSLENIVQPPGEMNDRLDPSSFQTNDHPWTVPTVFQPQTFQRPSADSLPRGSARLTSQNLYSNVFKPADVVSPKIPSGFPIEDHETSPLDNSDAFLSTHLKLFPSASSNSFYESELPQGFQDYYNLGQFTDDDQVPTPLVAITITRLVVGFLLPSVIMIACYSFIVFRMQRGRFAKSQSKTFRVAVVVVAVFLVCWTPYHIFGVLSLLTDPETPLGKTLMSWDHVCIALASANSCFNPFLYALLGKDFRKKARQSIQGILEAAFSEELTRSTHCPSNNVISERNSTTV
Summary of the method: (§2)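 HMDMs were differentiated from CD14⁺ monocytes with M-CSF (100 ng/mL) for 7 days and seeded overnight at 5 × 10⁴ cells/well. Cells were loaded with 4 μM Fluo-3 AM for 1 h at 37 °C, then placed in HBSS with 2.5 mM probenecid and 20 mM HEPES, pH 7.4. Agonist was added on FLIPR and read at ex 495/em 520 nm. EC50 is relative to the maximum from 1 μM C3a; n ≥ 3.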

[7] = target: T1, C3a anaphylatoxin chemotactic receptor; test: Antagonist activity at C3a receptor in human MDM cells assessed as inhibition of C3a-induced intracellular calcium release preincubated for 30 mins followed by C3a addition and measured at 1 sec interval for => 200 secs by Fluo-3 AM dye-based FLIPR assay; assay type: functional, cell-based; details: read-out: IC50
Summary of the method: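 Macrophages were derived from CD14⁺ monocytes (M-CSF, 7 days) and dye-loaded with 4 μM Fluo-3 AM for 1 h at 37 °C in HBSS/probenecid/HEPES, pH 7.4. Antagonist was preincubated for 30 min at 37 °C before addition of synthetic full-length human C3a (100 nM). FLIPR fluorescence was read at ex 495/em 520 nm. Percent response was plotted against log concentration; n ≥ 3.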

[8] = Volume of distribution in Wistar rat at 0.5 mg/kg, iv by LC-MS/MS analysis; assay type: ADME, organism-based; details: in vivo; summary of the method: as §1
[9] = Stability of the compound in rat plasma at 1 mM measured after 4 hrs by LC-MS analysis; assay type: ADME, cell-free
Summary of the method: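 Compound added to rat plasma from 1 mM DMSO stock (stock concentration) and incubated at 37 °C. Samples taken at 0, 5, 15, 30, 60, 120 and 240 min, quenched in MeCN/H₂O 9:1, centrifuged and analyzed by LC-MS. Plasma activity checked with SLIGRL-NH₂.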

[10] = Elimination half-life in Wistar rat at 0.5 mg/kg, iv by LC-MS/MS analysis; assay type: ADME, organism-based; details: in vivo, read-out: beta t1/2; summary of the method: as §1
[11] = AUC (0 to 8 hrs) in Wistar rat at 10 mg/kg, po by LC-MS/MS analysis; assay type: ADME, organism-based; set-up: dose 10 mg/kg, time < 8 hr, route oral; details: in vivo; summary of the method: as §1
[12] = target: T1, C3a anaphylatoxin chemotactic receptor; test: Partial agonist activity at C3a receptor in human MDM cells assessed as induction of intracellular calcium release at higher concentration measured at 1 sec interval for => 200 secs by Fluo-3 AM dye-based FLIPR assay relative to control; assay type: cell-based; summary of the method: as §2
[13] = target: T2, C3a anaphylatoxin chemotactic receptor (Homo sapiens) (UniProt Q16581); test: Displacement of Eu-DTPA-C3a from Galpha16-coupled C3a receptor (unknown origin) expressed in HEK293 cells measured after 60 mins by time-resolved fluorescence assay; assay type: cell-based
T2 sequence (whole entry): T1 sequence (Q16581 whole entry)

[14] = target: T3, C5a anaphylatoxin chemotactic receptor 1 (Homo sapiens) (UniProt P21730); test: Antagonist activity at C5a receptor in human MDM cells assessed as inhibition of C5a-induced intracellular calcium release preincubated for 30 mins followed by C5a addition and measured at 1 sec interval for => 200 secs by Fluo-3 AM dye-based FLIPR assay; assay type: functional, cell-based
T3 sequence (whole entry): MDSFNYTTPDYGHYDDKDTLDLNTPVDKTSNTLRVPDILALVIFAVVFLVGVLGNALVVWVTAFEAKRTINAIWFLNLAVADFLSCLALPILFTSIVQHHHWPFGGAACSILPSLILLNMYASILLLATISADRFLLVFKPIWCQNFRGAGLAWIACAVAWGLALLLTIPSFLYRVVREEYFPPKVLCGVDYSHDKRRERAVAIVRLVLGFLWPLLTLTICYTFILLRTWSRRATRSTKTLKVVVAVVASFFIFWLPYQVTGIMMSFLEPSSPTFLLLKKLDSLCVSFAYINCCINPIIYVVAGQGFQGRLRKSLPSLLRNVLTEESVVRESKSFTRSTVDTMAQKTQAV
Summary of the method: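 HMDMs from CD14+ monocytes after 7 days in M-CSF; 5 × 10⁴ cells/well seeded overnight. Cells loaded 1 h at 37 °C with 4 μM Fluo-3 AM, then washed into HBSS with 2.5 mM probenecid and 20 mM HEPES, pH 7.4. Antagonist preincubated 30 min at 37 °C before C5a. Fluorescence (ex 495/em 520 nm) read every 1 s for ≥200 s.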

Row | SMILES | pEC50 [6] | EC50 [6] [µM] | pIC50 [7] | further results
1 | N=C(N)NCCC[C@H](NC(=O)c1ccc(C(c2ccc(Cl)cc2)c2ccc(Cl)cc2)s1)C(=O)O | < 4.00 | > 100 | 7.52 | AUC(0-t) at 8 h [1]: 1800 ng·h/mL; clearance [2]: 4.6 mL/min/kg; Cmax [3]: 143 ng/mL; Activity (Rattus norvegicus): 45%; Stability [4]: Stable; Tmax [5]: 4 h; Vd [8]: 0.3 L; Stability [9]: Stable; half-life [10]: 1.02 h; AUC(0-t) at 8 h [11]: 814 ng·h/mL
2 | N=C(N)NCCC[C@H](NC(=O)c1cc(-c2ccccc2)c(C(c2ccccc2)c2ccccc2)s1)C(=O)O | < 4.00 | > 100 | 6.85 | –
3 | CCC(c1ccccc1)c1ccc(C(=O)N[C@@H](CCCNC(=N)N)C(=O)O)s1 (mixture of isomers) | < 4.00 | > 100 | 5.64 | –
4 | N=C(N)NCCC[C@H](NC(=O)c1ccc(C2CCCCCCCCCCC2)s1)C(=O)O | < 4.00 | > 100 | < 4.00 | –
5 | COc1ccc(C(c2ccc(OC)cc2)c2ccc(C(=O)N[C@@H](CCCNC(=N)N)C(=O)O)s2)cc1 | < 4.00 | > 100 | 5.21 | –
6 | N=C(N)NCCC[C@H](NC(=O)c1ccc(C(c2ccccc2)c2ccccn2)s1)C(=O)O (mixture of isomers) | < 4.00 | > 100 | 7.40 | Activity [12]: 30 to 80%
7 | Cc1[nH]c(C(c2ccccc2)c2ccccc2)nc1C(=O)N[C@@H](CCCNC(=N)N)C(=O)O | – | – | – | inhibition [13]: Dose-dependent effect
8 | N=C(N)NCCC[C@H](NC(=O)c1ccc(C(Cc2ccccc2)Cc2ccccc2)s1)C(=O)O | < 4.00 | > 100 | 7.00 | –
9 | Cc1cc(C(c2ccc(O)cc2)c2ccc(O)cc2)sc1C(=O)N[C@@H](CCCNC(=N)N)C(=O)O | < 4.00 | > 100 | 6.10 | Stability [4]: Stable
10 | N=C(N)NCCC[C@H](NC(=O)c1ccc(C(c2cccc(Cl)c2)c2cccc(Cl)c2)s1)C(=O)O | 7.30 | – | 8.22 | Activity [12]: <= 60%
11 | N=C(N)NCCC[C@H](NC(=O)c1ccc(C(c2ccc(F)cc2)c2ccc(F)cc2)s1)C(=O)O | < 5.00 | > 10 | 7.00 | –
12 | N=C(N)NCCC[C@H](NC(=O)c1sc(C(c2ccccc2)c2ccccc2)cc1Br)C(=O)O | – | 100 | 6.29 | Activity [12]: 30 to 80%
13 | Cc1cc(C(=O)N[C@@H](CCCNC(=N)N)C(=O)O)sc1C(c1ccccc1)c1ccccc1 | < 4.00 | > 100 | 6.85 | –
14 | CC(c1ccccc1)c1ccc(C(=O)N[C@@H](CCCNC(=N)N)C(=O)O)s1 (mixture of isomers) | < 4.00 | > 100 | < 5.00 | –
15 | N=C(N)NCCC[C@H](NC(=O)c1sc(C(c2ccccc2)c2ccccc2)cc1-c1ccccc1)C(=O)O | < 4.00 | > 100 | < 4.00 | –
16 | COc1ccc(C(c2ccc(OC)cc2)c2cc(C)c(C(=O)N[C@@H](CCCNC(=N)N)C(=O)O)s2)cc1 | < 4.00 | > 100 | 5.70 | –
17 | CC(=O)N[C@@H](Cc1ccccc1)C(=O)N[C@H]1CCCNC(=O)[C@H](CCCN=C(N)N)NC(=O)[C@H](Cc2c[nH]c3ccccc23)NC(=O)[C@@H](CC2CCCCC2)NC(=O)[C@@H]2CCCN2C1=O | – | – | – | inhibition [14]: Active
18 | N=C(N)NCCC[C@H](NC(=O)c1sc(C(c2ccccc2)c2ccccc2)c2c1CCCC2)C(=O)O | < 4.00 | > 100 | 5.62 | –
19 | Cc1cc(C(c2cccc(Cl)c2)c2cccc(Cl)c2)sc1C(=O)N[C@@H](CCCNC(=N)N)C(=O)O | 7.34 | – | 8.52 | Activity [12]: <= 80%
20 | N=C(N)NCCC[C@H](NC(=O)c1ccc(C(c2ccccc2)C2CCCCC2)s1)C(=O)O (mixture of isomers) | 7.15 | – | 8.40 | Activity [12]: <= 30%
21 | CC(C)=C(c1ccccc1)c1ccc(C(=O)N[C@@H](CCCNC(=N)N)C(=O)O)s1 | < 4.00 | > 100 | 5.36 | –
22 | N=C(N)NCCC[C@H](NC(=O)c1cnc(C(c2ccccc2)c2ccccc2)s1)C(=O)O | < 4.00 | > 100 | 6.22 | –
23 | N=C(N)NCCC[C@H](NC(=O)c1ccc(C(c2ccccc2)c2ccc3ccccc3c2)s1)C(=O)O (mixture of isomers) | < 4.00 | > 100 | 7.05 | –
24 | N=C(N)NCCC[C@H](NC(=O)c1ccc(Cc2ccccc2)s1)C(=O)O | < 4.00 | > 100 | < 5.00 | –
25 | CCC(Cc1ccccc1)c1ccc(C(=O)N[C@@H](CCCNC(=N)N)C(=O)O)s1 (mixture of isomers) | < 4.00 | > 100 | 6.70 | –
26 | Cc1cc(C(c2ccc(F)cc2)c2ccc(F)cc2)sc1C(=O)N[C@@H](CCCNC(=N)N)C(=O)O | < 4.00 | > 100 | 7.46 | Activity [12]: 30 to 80%
